# Assay results pooled from the literature.
# Compare with care: the assays were run in different laboratories.
# Target: Mitogen-activated protein kinase 11 (MAPK11, Homo sapiens, UniProt Q15759)
Structure (SMILES),assay,setting,measurement,value
CC(C)S(=O)(=O)c1ccc2nccc(Nc3ccc4sc(C5CCCC5)nc4c3)c2c1,"enzyme activity, inhibitor",1 µM,activity vs control,108%
C=CC(=O)N1CCC[C@@H](n2nc(-c3ccc(Oc4ccccc4)cc3)c3c(N)ncnc32)C1,"enzyme activity, inhibitor",1 µM,inhibition,2%
Cc1cc(O)c(-c2ccc([C@@H](C)CN(C)C)cc2)c2c1[nH]c(=O)c1sccc12,"enzyme activity, inhibitor",0.1 µM,inhibition,5.56%
Cc1ccc(NC(=O)c2ccnc(C(F)(F)F)c2)cc1-c1cc(OCCO)nc(N2CCOCC2)c1,"binding, competition with immobilised ligand",1 µM,remaining binding,34%
CCCCC(=O)Nc1ccc(-c2ccc3ncn(CCC)c(=O)c3c2)cn1,"binding, competition with immobilised ligand",0.5 µM,remaining binding,87%
N#Cc1ccc(NC(=O)Nc2ccccc2)cc1,"cell-free assay, competition with immobilised ligand",25 µM,remaining binding,100%
CC#CC(=O)N1CCC[C@H]1c1nc(-c2ccc(C(=O)Nc3ccccn3)cc2)c2c(N)nccn12,"enzyme activity, inhibitor",1 µM,inhibition,0%
CN1CCN(C(=O)c2ccc(NC(=O)Nc3ccc(N(C)c4ccnc(Nc5ccc(CS(C)(=O)=O)cc5)n4)cc3)cc2)CC1,"binding, competition with immobilised ligand",1 µM,remaining binding,100%
C#Cc1cnc(Nc2ccnc(CO)c2)nc1Nc1ccccc1S(C)(=O)=NC#N (stereo not shown),cell-free assay,1 µM,remaining signal,82%
C#Cc1cc(-c2cc(Nc3nc(N[C@@H](C)c4ccc(F)cn4)ncc3Cl)n[nH]2)ccc1C=O,"enzyme activity, inhibitor",0.2 µM,inhibition,21.9%
